For series [1], the target named is T1, Hexokinase-4 (Homo sapiens, UniProt P35557).
T1 sequence (P35557 whole entry): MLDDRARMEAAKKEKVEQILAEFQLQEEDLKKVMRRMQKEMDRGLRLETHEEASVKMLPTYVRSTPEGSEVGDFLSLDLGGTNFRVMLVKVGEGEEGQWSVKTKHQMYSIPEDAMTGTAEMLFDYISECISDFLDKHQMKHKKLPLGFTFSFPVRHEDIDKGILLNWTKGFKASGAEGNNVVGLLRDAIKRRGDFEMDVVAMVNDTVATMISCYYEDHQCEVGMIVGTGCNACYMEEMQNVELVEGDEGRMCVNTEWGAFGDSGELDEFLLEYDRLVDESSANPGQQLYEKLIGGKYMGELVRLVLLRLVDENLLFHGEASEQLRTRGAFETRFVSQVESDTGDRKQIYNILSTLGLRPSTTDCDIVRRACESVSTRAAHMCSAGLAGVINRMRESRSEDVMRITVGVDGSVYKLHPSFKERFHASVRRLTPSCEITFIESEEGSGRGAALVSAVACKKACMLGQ
Briefly: Activation of flag-tagged human recombinant liver glucokinase expressed in Escherichia coli by glucose-6-phosphate dehydrogenase coupled continuous spectrophotometric assay in presence of 2.5 mM glucose.

The target of series [2] is T1, Hexokinase-4. As to the kind of experiment: Activation of flag-tagged human recombinant liver glucokinase expressed in Escherichia coli by glucose-6-phosphate dehydrogenase coupled continuous spectrophotometric assay in presence of 10 mM glucose.
Series [3] can be described thus: Octanol-water distribution coefficient, log D at pH 7.4 by HPLC-MS analysis.
Series [4] in a line: Solubility in water at pH 7.4 by HPLC-UV method.
The subject of series [5] is Mus musculus. As to the kind of experiment: Glucose lowering effect in normal-fed ICR mouse assessed as decrease in blood glucose AUC level at 3 mg/kg, po. The series is classed as functional, organism-based. Also on record: dose 3 mg/kg. The method in brief: (§1)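 Male ICR mice aged ten to eleven weeks, fed ad libitum, given a single oral dose suspended in 0.5% methylcellulose; vehicle alone served as control. Blood glucose was measured immediately before dosing and at 0.5, 1, 1.5, 2, 3 and 4 h afterwards.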

Series [6] has as its system Mus musculus. As to the kind of experiment: Glucose lowering effect in normal-fed ICR mouse assessed as decrease in blood glucose AUC level at 10 mg/kg, po. The series is classed as functional, organism-based. Also on record: dose 10 mg/kg. The method in brief: as §1

Structures are written as SMILES. Calls of active or inactive are those of the source. The rule behind the calls is not given here.

For the compound `CC(CN(C)C)Oc1cc(Oc2ccc(S(C)(=O)=O)cc2)cc(C(=O)Nc2nccs2)c1` (racemic), the EC50 (as a rule, the concentration at which the effect is half-maximal) was determined as 12000 nM on Hexokinase-4 [1] and 2600 nM on Hexokinase-4 [2].
The like results for `Cc1csc(NC(=O)c2cc(Oc3ccc(S(C)(=O)=O)cc3)cc(OC(C)C(=O)O)c2)n1` (racemic) were, in that order, 30000 nM and 7400 nM.
In the case of `CS(=O)(=O)c1ccc(Oc2cc(OC(CO)C(F)(F)F)cc(C(=O)Nc3nccs3)c2)cc1` (racemic), the EC50 at Hexokinase-4 [1] turned out to be 790 nM; at Hexokinase-4 [2], 240 nM. The log distribution coefficient (logD) – broadly, the decadic logarithm of the distribution of all forms, ionised or not, between an organic phase and buffer at a given pH – in series [3] was greater than 4.
Take `CS(=O)(=O)c1ccc(Oc2cc(O[C@H]3CCOC3)cc(C(=O)Nc3nccs3)c2)cc1`: the EC50 came out at 190 nM on Hexokinase-4 [1] and 50 nM at Hexokinase-4 [2].
Turning to `CS(=O)(=O)c1ccc(Oc2cc(O[C@H]3CCC[C@@H]3O)cc(C(=O)Nc3nccs3)c2)cc1` (stereo in doubt), the results for the EC50 on Hexokinase-4 [1] and on Hexokinase-4 [2] were 280 nM and 170 nM, respectively.
For `CS(=O)(=O)c1ccc(Oc2cc(O[C@H]3CCC[C@H]3O)cc(C(=O)Nc3nccs3)c2)cc1`, in that order: 260 nM and 110 nM.
In the case of `CS(=O)(=O)c1ccc(Oc2cc(OCCO)cc(C(=O)Nc3nccs3)c2)cc1`, the results for the EC50 on Hexokinase-4 [1] and on Hexokinase-4 [2] were 780 nM and 200 nM, respectively. The logD in series [3] amounted to 2.4.
`CS(=O)(=O)c1ccc(Oc2cc(O[C@@H]3CCC[C@@H]3O)cc(C(=O)Nc3nccs3)c2)cc1`: the EC50 worked out at 3400 nM on Hexokinase-4 [1] and 1200 nM at Hexokinase-4 [2].
With `CS(=O)(=O)c1ccc(Oc2cc(OC3CCOC3)cc(C(=O)Nc3nccs3)c2)cc1` (racemic), the pH-dependent lipophilicity (logD) in series [3] stood at 4.2.
As for `Cc1csc(NC(=O)c2cc(Oc3ccc(S(C)(=O)=O)cc3)cc(OC(C)C)c2)n1`, the solubility (commonly how much of the substance goes into solution per volume) in series [4] is less than 0.1 µg/mL. Besides, the pH-dependent lipophilicity (logD) in series [3] is greater than 5. Moreover, the result in the series on Mus musculus [5] and in the series on Mus musculus [6] was inactive.
On to `COCC(COC)Oc1cc(Oc2ccc(S(C)(=O)=O)cc2)cc(C(=O)Nc2nccs2)c1`, for which the half-maximal effective concentration (EC50) came out at 610 nM at Hexokinase-4 [1] and 120 nM on Hexokinase-4 [2]. This compound also displayed a logD in series [3] greater than 4.
On to `CS(=O)(=O)c1ccc(Oc2cc(O[C@@H]3CCOC3)cc(C(=O)Nc3nccs3)c2)cc1`, for which the EC50 at Hexokinase-4 [1] was 1800 nM; on Hexokinase-4 [2], 300 nM.
Consider `CC(CN)Oc1cc(Oc2ccc(S(C)(=O)=O)cc2)cc(C(=O)Nc2nccs2)c1` (racemic), for which the 50% effective concentration (EC50) at Hexokinase-4 [1] turned out to be 1500 nM; on Hexokinase-4 [2] it was 210 nM. The compound also had a logD in series [3] of 1.1.
For `CS(=O)(=O)c1ccc(Oc2cc(OC3CCOCC3)cc(C(=O)Nc3nccs3)c2)cc1`, in that order: 460 nM, 120 nM and 4.1.

For the origin of these results see ChEMBL document CHEMBL1151922, “Structure-activity relationships of 3,5-disubstituted benzamides as glucokinase activators with potent in vivo efficacy” (Bioorg Med Chem, 2009).
